For 3 molecules, Kd and inhibition results are on record in ChEMBL document CHEMBL5316295, “Systematic Design of Adenosine Analogs as Inhibitors of a Clostridioides difficile-Specific DNA Adenine Methyltransferase Required for Normal Sporulation and Persistence” (J Med Chem, 2023).

The source made the active and inactive calls. No cut-off for these calls is given here.

Assay [1] in a line: Binding affinity to Clostridioides difficile-specific DNA adenine methyltransferase by MicroCal PEAQ-ITC instrument analysis.
The test system of another assay is Caulobacter vibrioides. The assay is described as follows: Inhibition of Caulobacter vibrioides CcrM using 5'-CGA TTC AAA AAG TCC CAA G-3' and 3'-GCT AAG TTT TTC AGG GTT C-5' as substrate and SAM as cosubstrate at 10 uM incubated for 5 mins. In outline:
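Conditions were enzyme 0.1 μM, DNA 5 μM, SAM 30 μM, inhibitor 10 μM, at ~22 °C in 50 mM Tris–HCl pH 7.5, 100 mM NaCl, 1 mM DTT, 0.25% DMSO, run 5 min. Substrate and SAM levels were above K_M.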

Assay [2] concerns the target DNA (cytosine-5)-methyltransferase 1 (Homo sapiens) (UniProt P26358). The assay is described as follows: Inhibition of human DNMT1 (351 to 1600 residues) using 5'-CCT GCG GAG GCT MGT CAT GA-3' and 3'-GGACGCCTCCGAGCAGTACT-5' as substrate and SAM as cosubstrate at 10 uM incubated for 1 hr. The gist of the method:
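DNMT1 (0.1 μM) with 1 μM hemimethylated dsDNA, 5.5 μM SAM and 10 μM inhibitor in 50 mM Tris pH 7.5, 1 mM EDTA, run 1 h at 37 °C.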

In assay [3] the target is METTL3/METTL14 (Homo sapiens) (UniProt Q86U44+Q9HCE5). The assay is described as follows: Inhibition of human METTL3/METTL14 using 5'-AAC AGA AUG GGA CUG UUC-3' as substrate and SAM as cosubstrate at 10 uM incubated for 15 mins. Format: protein-complex assay. In outline: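 Under CamA conditions (100 mM NaCl) the assay ran 15 min with 10 μM inhibitor. An alternative condition used 0.1 μM enzyme, 10 μM ssRNA, 20 μM SAM in 50 mM HEPES pH 7.5, 5 mM NaCl, 1 mM DTT, 0.25% DMSO for 10 min.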

Assay [4] concerns the target METTL5-TRM112 (Homo sapiens) (UniProt Q9UI30+Q9NRN9). The assay is described as follows: Inhibition of human METTL5/TRM112 using 5'-UCG UAA CAA GGU UU-3' as substrate and SAM as cosubstrate at 10 uM incubated for 1 hr. Format: protein-complex assay. The gist of the method: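 Enzyme 0.1 μM with 5 μM RNA, 30 μM SAM and 10 μM inhibitor at ~22 °C in 50 mM Tris–HCl pH 7.5, 100 mM NaCl, 1 mM DTT, 0.25% DMSO. PCIF1 run 15 min with capped RNA; MettL5-Trm112 run 1 h with ssRNA.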

Assay [5] concerns the target Histone-lysine N-methyltransferase, H3 lysine-79 specific (Homo sapiens) (UniProt Q8TEK3). The assay is described as follows: Inhibition of human DOT1L using oligonucleosome as substrate and 3H-SAM as cosubstrate at 10 uM pretreated with compound for 20 mins in presence of oligonucleosome followed by cosubstrate addition and measured after 1 hr. The settings on record: time 80.0 min. The gist of the method:
(§1)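 Enzymes (DOT1L 1 nM; EZH2, G9a, PRMT1 5 nM) mixed with substrate (0.05 mg/mL oligonucleosomes for DOT1L; 0.05 mg/mL core histone for EZH2; 5 μM H3 1–21 peptide for G9a; 5 μM H4 for PRMT1). Compound (10 μM) added for 20 min at room temperature, then 1 μM ³H-SAM for 1 h at 30 °C; filter-paper read-out. Triplicates, mean ± SD.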

The target in assay [6] is Histone-lysine N-methyltransferase EZH2 (Homo sapiens) (UniProt Q15910). The assay is described as follows: Inhibition of EZH2 (unknown origin) using chicken core histone as substrate and 3H-SAM as cosubstrate at 10 uM pretreated with compound for 20 mins in presence of chicken core histone followed by cosubstrate addition and measured after 1 hr. The settings on record: time 80.0 min. The gist of the method:
as §1

The target in assay [7] is T1, Histone-lysine N-methyltransferase EHMT2 (Homo sapiens) (UniProt Q96KQ7).
T1 sequence (whole entry): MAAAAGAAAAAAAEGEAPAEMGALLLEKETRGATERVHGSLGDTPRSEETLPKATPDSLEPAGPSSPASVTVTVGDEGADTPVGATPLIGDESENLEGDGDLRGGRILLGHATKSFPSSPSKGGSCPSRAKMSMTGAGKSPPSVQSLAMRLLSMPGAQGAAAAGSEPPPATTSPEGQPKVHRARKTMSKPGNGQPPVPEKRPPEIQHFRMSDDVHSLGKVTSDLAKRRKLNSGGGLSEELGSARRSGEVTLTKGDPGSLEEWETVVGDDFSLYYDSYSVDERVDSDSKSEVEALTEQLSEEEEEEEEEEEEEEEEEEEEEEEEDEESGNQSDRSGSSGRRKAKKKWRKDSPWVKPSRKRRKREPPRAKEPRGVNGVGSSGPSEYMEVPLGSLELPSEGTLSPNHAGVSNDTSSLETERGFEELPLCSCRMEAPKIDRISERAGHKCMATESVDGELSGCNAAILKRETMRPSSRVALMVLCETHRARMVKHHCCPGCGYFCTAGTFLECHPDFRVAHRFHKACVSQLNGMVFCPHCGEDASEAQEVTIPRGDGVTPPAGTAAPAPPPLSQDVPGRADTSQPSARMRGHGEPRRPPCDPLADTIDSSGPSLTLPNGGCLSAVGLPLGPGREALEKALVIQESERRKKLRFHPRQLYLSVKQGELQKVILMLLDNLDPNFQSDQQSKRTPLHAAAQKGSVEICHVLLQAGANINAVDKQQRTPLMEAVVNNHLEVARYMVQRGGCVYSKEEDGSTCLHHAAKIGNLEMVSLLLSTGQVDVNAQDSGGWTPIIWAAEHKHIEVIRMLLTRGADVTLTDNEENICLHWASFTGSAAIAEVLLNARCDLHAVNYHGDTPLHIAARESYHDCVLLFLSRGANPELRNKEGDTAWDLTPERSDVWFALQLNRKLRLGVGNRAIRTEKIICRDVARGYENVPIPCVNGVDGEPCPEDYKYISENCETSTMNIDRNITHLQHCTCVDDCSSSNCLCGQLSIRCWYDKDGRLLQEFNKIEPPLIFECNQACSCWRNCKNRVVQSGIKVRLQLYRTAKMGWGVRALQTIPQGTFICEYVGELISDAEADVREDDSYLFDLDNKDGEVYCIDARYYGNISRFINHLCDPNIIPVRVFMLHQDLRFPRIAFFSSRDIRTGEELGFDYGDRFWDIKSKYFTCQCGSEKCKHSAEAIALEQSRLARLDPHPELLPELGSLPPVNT
The assay is described as follows: Inhibition of human G9a (913 to 1193 residues) expressed in Escherichia coli BL21 (DE3)-gold cells using histone H3 (1 to 21 residues) as substrate and 3H-SAM as cosubstrate at 10 uM pretreated with compound for 20 mins in presence of histone H3 (1 to 21 residues) followed by cosubstrate addition and measured after 1 hr. To be noted: time 80.0 min. The gist of the method: as §1

The target in assay [8] is Protein arginine N-methyltransferase 1 (Homo sapiens) (UniProt Q99873). The assay is described as follows: Inhibition of PRMT1 (unknown origin) using histone H4 as substrate and 3H-SAM as cosubstrate at 10 uM pretreated with compound for 20 mins in presence of histone H4 followed by cosubstrate addition and measured after 1 hr. To be noted: time 80.0 min. In outline: as §1

One may read the Kd as the constant that tells how readily two partners part at equilibrium. The low end stands for tighter binding, the high end for weaker binding.

Sequence of Histone-lysine N-methyltransferase EZH2 (Homo sapiens) (Q15910 whole entry, looked up): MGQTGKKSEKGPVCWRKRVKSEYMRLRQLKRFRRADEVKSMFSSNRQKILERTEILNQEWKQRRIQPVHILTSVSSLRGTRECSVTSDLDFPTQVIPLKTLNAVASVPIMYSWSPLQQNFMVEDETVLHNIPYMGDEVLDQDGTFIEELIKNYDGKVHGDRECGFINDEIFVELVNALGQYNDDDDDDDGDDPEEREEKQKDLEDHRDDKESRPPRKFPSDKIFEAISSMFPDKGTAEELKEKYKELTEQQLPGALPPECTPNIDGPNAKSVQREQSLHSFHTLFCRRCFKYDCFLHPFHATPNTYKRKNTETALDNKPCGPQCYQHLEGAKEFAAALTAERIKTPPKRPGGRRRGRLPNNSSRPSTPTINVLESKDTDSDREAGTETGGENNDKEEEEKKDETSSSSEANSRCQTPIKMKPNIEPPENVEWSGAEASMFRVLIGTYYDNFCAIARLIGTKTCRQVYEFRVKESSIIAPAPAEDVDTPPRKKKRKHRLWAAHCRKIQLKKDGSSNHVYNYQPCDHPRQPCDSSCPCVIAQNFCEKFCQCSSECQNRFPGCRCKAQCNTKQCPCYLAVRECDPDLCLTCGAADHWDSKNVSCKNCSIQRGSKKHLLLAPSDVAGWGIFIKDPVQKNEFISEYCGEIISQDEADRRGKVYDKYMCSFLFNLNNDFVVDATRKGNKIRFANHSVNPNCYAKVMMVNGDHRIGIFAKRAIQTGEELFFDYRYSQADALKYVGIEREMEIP
Sequence of Protein arginine N-methyltransferase 1 (Homo sapiens) (Q99873 whole entry, looked up): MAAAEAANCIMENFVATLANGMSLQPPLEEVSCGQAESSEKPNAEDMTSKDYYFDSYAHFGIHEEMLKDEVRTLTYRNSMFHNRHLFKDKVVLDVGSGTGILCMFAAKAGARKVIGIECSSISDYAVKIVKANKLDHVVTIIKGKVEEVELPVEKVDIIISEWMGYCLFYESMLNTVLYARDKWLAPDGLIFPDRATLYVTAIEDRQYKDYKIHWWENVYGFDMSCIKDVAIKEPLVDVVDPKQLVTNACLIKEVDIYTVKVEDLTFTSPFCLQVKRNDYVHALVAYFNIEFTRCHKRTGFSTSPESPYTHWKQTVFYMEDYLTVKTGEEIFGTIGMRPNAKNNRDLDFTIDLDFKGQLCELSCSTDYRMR
Sequence of DNA (cytosine-5)-methyltransferase 1 (Homo sapiens) (P26358 whole entry, the tested form may be a part): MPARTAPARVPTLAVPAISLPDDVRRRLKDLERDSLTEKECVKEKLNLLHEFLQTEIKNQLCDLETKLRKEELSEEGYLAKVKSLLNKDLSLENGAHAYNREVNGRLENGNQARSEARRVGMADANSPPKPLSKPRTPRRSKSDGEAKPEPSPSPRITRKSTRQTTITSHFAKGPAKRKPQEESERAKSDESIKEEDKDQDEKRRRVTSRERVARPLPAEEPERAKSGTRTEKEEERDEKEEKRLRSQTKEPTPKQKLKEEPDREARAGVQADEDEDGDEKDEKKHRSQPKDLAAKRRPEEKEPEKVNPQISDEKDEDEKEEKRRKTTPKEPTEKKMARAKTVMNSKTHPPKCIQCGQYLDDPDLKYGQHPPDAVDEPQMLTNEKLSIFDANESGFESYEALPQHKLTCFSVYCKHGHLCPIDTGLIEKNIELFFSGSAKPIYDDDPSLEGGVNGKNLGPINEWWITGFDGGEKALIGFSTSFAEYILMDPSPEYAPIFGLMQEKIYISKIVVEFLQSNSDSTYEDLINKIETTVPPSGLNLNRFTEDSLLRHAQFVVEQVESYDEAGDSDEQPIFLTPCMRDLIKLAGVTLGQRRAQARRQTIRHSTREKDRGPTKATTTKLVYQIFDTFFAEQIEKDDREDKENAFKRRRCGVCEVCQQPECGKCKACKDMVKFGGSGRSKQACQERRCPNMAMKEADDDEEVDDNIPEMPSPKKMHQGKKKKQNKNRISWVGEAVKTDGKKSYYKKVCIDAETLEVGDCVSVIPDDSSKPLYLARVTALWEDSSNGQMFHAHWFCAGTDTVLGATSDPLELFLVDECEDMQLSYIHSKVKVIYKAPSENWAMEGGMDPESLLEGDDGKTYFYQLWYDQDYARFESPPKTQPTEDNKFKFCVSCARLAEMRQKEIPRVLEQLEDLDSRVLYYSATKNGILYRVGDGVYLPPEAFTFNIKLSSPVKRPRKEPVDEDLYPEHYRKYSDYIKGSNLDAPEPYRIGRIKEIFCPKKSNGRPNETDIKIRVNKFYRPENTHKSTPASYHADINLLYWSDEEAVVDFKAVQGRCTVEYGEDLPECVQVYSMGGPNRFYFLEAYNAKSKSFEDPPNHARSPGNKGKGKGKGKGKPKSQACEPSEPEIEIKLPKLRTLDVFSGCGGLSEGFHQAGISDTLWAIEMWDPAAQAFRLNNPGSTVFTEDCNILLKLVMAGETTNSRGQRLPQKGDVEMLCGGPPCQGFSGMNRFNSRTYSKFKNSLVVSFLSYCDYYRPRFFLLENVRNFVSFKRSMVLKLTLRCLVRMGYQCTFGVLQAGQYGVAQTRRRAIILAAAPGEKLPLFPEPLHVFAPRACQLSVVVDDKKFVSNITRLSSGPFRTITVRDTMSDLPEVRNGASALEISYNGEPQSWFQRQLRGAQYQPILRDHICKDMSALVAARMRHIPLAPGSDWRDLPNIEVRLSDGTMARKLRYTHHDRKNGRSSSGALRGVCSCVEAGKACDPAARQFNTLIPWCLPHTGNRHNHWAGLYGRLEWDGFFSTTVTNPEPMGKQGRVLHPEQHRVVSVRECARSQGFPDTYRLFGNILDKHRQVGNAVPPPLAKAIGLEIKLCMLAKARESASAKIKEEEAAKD
Sequence of Histone-lysine N-methyltransferase, H3 lysine-79 specific (Homo sapiens) (Q8TEK3 whole entry, looked up): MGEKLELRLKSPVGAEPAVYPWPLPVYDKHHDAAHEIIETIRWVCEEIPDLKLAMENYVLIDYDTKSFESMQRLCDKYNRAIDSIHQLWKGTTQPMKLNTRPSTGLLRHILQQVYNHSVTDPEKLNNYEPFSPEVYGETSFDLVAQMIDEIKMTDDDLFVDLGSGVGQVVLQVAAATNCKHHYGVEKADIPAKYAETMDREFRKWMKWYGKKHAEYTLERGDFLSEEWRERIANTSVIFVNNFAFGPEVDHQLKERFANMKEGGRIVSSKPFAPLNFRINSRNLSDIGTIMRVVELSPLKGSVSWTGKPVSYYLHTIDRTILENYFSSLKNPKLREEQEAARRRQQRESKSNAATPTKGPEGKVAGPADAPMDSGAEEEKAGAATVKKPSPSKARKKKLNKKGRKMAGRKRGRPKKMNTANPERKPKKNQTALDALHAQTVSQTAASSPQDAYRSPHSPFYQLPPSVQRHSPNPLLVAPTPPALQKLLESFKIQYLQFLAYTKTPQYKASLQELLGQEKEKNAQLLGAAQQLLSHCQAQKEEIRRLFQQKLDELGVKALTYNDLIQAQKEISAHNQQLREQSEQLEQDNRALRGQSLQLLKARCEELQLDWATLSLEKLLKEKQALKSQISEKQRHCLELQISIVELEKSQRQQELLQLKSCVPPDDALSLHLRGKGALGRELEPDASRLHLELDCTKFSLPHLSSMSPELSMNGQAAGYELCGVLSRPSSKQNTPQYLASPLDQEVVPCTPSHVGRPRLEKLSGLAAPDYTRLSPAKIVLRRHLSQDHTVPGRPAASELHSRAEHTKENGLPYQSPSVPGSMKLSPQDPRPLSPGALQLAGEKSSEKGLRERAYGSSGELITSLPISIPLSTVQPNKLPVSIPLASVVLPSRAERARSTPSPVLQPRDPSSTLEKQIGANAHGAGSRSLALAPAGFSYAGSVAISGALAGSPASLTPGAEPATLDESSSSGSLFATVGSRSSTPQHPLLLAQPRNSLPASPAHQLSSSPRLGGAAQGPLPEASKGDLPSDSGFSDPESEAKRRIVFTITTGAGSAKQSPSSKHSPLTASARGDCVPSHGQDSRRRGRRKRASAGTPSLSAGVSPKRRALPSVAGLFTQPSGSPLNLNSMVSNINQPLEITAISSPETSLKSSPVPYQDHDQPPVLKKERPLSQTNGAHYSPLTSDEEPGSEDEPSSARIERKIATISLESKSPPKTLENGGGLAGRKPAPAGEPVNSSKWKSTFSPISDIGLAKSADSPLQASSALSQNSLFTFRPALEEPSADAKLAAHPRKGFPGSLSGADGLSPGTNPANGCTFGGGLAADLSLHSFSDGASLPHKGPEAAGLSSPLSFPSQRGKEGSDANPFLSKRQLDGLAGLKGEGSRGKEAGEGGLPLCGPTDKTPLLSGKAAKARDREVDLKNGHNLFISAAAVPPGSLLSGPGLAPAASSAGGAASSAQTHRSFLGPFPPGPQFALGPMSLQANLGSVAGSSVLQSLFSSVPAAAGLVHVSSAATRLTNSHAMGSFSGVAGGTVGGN

As for `CC(C)(C)OC(=O)N1CCC(CCNc2ncnc3c2ncn3[C@@H]2O[C@H](CO)[C@@H](O)[C@H]2O)CC1`, binding in assay [1] was characterised by a dissociation constant (Kd) of 140 nM. The inhibition result (with Caulobacter vibrioides; in [2]; in [3]; in [4]; in [5]; in [6]) was “inactive” each time. Moreover, the inhibition result in assay [7] and in assay [8] was “inactive” each time.
Molecule `CC(C)(C)OC(=O)N1CCC(CCCNc2ncnc3c2ncn3[C@@H]2O[C@H](CO)[C@@H](O)[C@H]2O)CC1` had a dissociation constant Kd in assay [1] of 140 nM. The inhibition result (with Caulobacter vibrioides; in assay [2]; in [3]; in assay [4]; in [5]; in assay [6]) was “inactive” each time. Besides, the inhibition result in assay [7] and in [8] was “inactive” each time.
In [1], `OC[C@H]1O[C@@H](n2cnc3c(NCCCc4ccc(O)cc4)ncnc32)[C@H](O)[C@@H]1O` came in with a Kd of 230 nM. Moreover, the inhibition result (with Caulobacter vibrioides; in [2]; in [3]; in assay [4]; in assay [5]; in assay [6]) was “inactive” throughout. Also, the inhibition result in assay [7] and in [8] was “inactive” throughout.
